Measurements published in ChEMBL document CHEMBL1641445, “Synthesis, antiprotozoal, antimicrobial, β-hematin inhibition, cytotoxicity and methemoglobin (MetHb) formation activities of bis(8-aminoquinolines)” (Bioorg Med Chem, 2011).
Values after ≈ are worked out from the molar mass of the structure shown. Active and inactive are the calls of the source. The rule behind the calls is not given here.

Assays:
[1] = Hematotoxicity against RBC assessed as formation of methemoglobin at 20 ug/ml relative to control; format: cell-based; settings: erythrocyte
Method in brief: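 Metabolism-linked methemoglobin toxicity in vitro. Percent MetHb formation was determined at 20 µg/mL of compound relative to vehicle control.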

Candida albicans = test: Antifungal activity against Candida albicans ATCC 90028 at 20 ug/ml; format: functional, organism-based
Vero = test: Cytotoxicity against african green monkey Vero cells up to 10 ug/ml by neutral red assay; format: cell-based; settings: chlorocebus sabaeus
Method in brief: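 Vero (monkey kidney) cells were exposed up to a highest concentration of 10 µg/mL. Viability was read by neutral red uptake.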

Cryptococcus neoformans = test: Antifungal activity against Cryptococcus neoformans ATCC 90113; format: functional, organism-based
Plasmodium falciparum [2] = test: Antimalarial activity against chloroquine-sensitive Plasmodium falciparum D6 by LDH assay; format: functional, organism-based
Method in brief: (§1)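 Antiplasmodial activity was measured in vitro against P. falciparum blood-stage cultures. Read-out was parasite lactate dehydrogenase (LDH) activity, with IC50 values expressed in µg/mL. The same protocol was used for the D6 and W2 strains.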

[3] = Inhibition of beta-hematin formation; format: functional
Leishmania donovani = test: Antileishmanial activity against promastigotes of Leishmania donovani by alamar blue assay; format: functional, organism-based
Plasmodium falciparum [4] = test: Antimalarial activity against chloroquine-resistant Plasmodium falciparum W2 by LDH assay; format: functional, organism-based; method in brief: as §1
Nakaseomyces glabratus = test: Antifungal activity against Candida glabrata at 20 ug/ml; format: functional, organism-based
Pichia kudriavzevii = test: Antifungal activity against Candida krusei at 20 ug/ml; format: functional, organism-based
[5] = system: Mycobacterium intracellulare; test: Antibacterial activity against Mycobacterium intracellular ATCC 23068 at 20 ug/ml by CLSI method; format: functional, organism-based
Aspergillus fumigatus = test: Antifungal activity against Aspergillus fumigatus ATCC 90906 at 20 ug/ml; format: functional, organism-based
Plasmodium berghei = test: Antimalarial activity against Plasmodium berghei infected in mouse assessed as complete elimination of malaria parasites from animals at 100 mg/kg, po qd for 4 days measured up to 60 days; format: functional, organism-based; parameters: dose 100 mg/kg
Method in brief: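 Rodent P. berghei (sensitive strain) blood-schizontocidal model, 6 mice per group. Compounds were given orally once daily for 4 days at 10, 25, 50 or 100 mg/kg/day. Cure meant complete parasite elimination with survival to day D+60.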

[6] = Plasmodium falciparum, D6, read-out: IC50
[7] = Leishmania donovani, read-out: IC50
[8] = Plasmodium falciparum, W2, read-out: IC50

Row | Structure (SMILES) | Methemoglobin formation [1] [%] | Activity (Vero) | IC50 (Plasmodium falciparum [2]; [6]) [µg/mL] | IC50 [3] [µM] | IC50 (Leishmania donovani; [7]) [µg/mL] | IC50 (Plasmodium falciparum [4]; [8]) [µg/mL] | IC50 (Leishmania donovani) | IC90 (Leishmania donovani) | other results
1 | COc1cc(NC(C)CCCNC(=O)NC(CCCN)C(=O)NCCCC(C)Nc2cc(OC)cc3cccnc23)c2ncccc2c1.Cl (single isomer, unassigned; 37) | 7.9 | Non-toxic | 2.8 | 88 | 14 | 2 | – | – | IC50 (Candida albicans): Not Active; IC50 (Cryptococcus neoformans): 15 µg/mL; MFC (Cryptococcus neoformans): 20 µg/mL; MIC (Cryptococcus neoformans): 20 µg/mL; IC90 (Leishmania donovani; Leishmania donovani): 40 µg/mL
2 | COc1cc(NC(C)CCCNC(=O)NC(CCCNC(=N)N)C(=O)NCCCC(C)Nc2cc(OC)cc3cccnc23)c2ncccc2c1 (single isomer, unassigned; 39) | – | – | – | – | – | – | – | – | MFC (Candida albicans): inactive; MIC (Candida albicans): inactive; Activity (Nakaseomyces glabratus): inactive; Activity (Pichia kudriavzevii): inactive; MBC [5]: inactive; MIC [5]: inactive; Activity (Aspergillus fumigatus): inactive
3 | COc1cc(NC(C)CCCNC(=S)NCCCC(C)Nc2cc(OC)cc3ccc(C(C)(C)C)nc23)c2nc(C(C)(C)C)ccc2c1.Cl.Cl (stereo not drawn) | 0.75 | Non-toxic | 3 | > 1000 | 9 | 2.3 | – | – | IC90 (Leishmania donovani; Leishmania donovani): 31 µg/mL
4 | C[C@@H]1CC[C@H]2[C@@H](C)C(=O)O[C@@H]3O[C@@]4(C)CC[C@@H]1[C@]32OO4 [ARTEMISININ] | – | – | 0.015 (≈ 0.0531 µM) | – | – | – | – | – | –
5 | COc1cc(NC(C)CCCNC(=O)NCCCC(C)Nc2cc(OC)cc3ccc(C(C)(C)C)nc23)c2nc(C(C)(C)C)ccc2c1.Cl.Cl (stereo not drawn) | 1 | Non-toxic | 3 | > 1000 | – | – | Not Active | inactive | Activity (Plasmodium berghei): inactive
6 | COc1cc(NC(C)CCCNCC(=O)NCCCC(C)Nc2cc(OC)cc3cccnc23)c2ncccc2c1.Cl.Cl (stereo not drawn) | 20.3 | Non-toxic | – | > 1000 | 20 | – | – | inactive | IC50 (Plasmodium falciparum [2]): Not Active; IC50 (Plasmodium falciparum [4]): Not Active
7 | COc1cc(NC(C)CCCN)c2nc(C(C)(C)C)ccc2c1 (stereo not drawn) | – | – | – | 2.9 | – | – | – | – | –
8 | COc1cc(NC(C)CCCNC(=O)c2cncc(C(=O)NCCCC(C)Nc3cc(OC)cc4cccnc34)c2)c2ncccc2c1.Cl (stereo not drawn) | 5.5 | Non-toxic | 3.3 | 110 | 18 | 3 | – | inactive | –
9 | COc1cc(NC(C)CCCNC(=O)NCCCC(C)Nc2cc(OC)cc3cccnc23)c2ncccc2c1.Cl.Cl (stereo not drawn) | 9.8 | Non-toxic | 4.76 | > 1000 | – | 4.76 | Not Active | inactive | Activity (Plasmodium berghei): inactive
10 | COc1cc(NC(C)CCCNC(=O)NC(=O)NCCCC(C)Nc2cc(OC)cc3ccc(C(C)(C)C)nc23)c2nc(C(C)(C)C)ccc2c1.Cl.Cl (stereo not drawn) | 8.8 | Non-toxic | – | > 1000 | 25 | – | – | – | IC50 (Plasmodium falciparum [2]): Not Active; IC90 (Leishmania donovani; Leishmania donovani): > 40 µg/mL; IC50 (Plasmodium falciparum [4]): Not Active
11 | COc1cc(NC(C)CCCNC(=O)c2ccncc2C(=O)NCCCC(C)Nc2cc(OC)cc3cccnc23)c2ncccc2c1.Cl (stereo not drawn) | 3.55 | Non-toxic | 3 | 108 | – | 1.7 | Not Active | inactive | –
12 | COc1cc(NC(C)CCCNC(=O)NC(=O)NCCCC(C)Nc2cc(OC)cc3cccnc23)c2ncccc2c1.Cl.Cl (stereo not drawn) | 2.25 | Non-toxic | 4.76 | 155 | – | 3.4 | Not Active | inactive | Activity (Plasmodium berghei): inactive
